According to ChEMBL document CHEMBL1177705, “Synthesis and biological characterization of the histone deacetylase inhibitor largazole and C7- modified analogues” (J Med Chem, 2010):
Activity calls are given as the source filed them. The calls are words filed in the database; no cut-off is given here.

Assays:
Histone deacetylase 1 [1] = molecular target: T1, Histone deacetylase 1 (Homo sapiens, UniProt Q13547); assay: Ratio of largazole IC50 to compound IC50 for human recombinant HDAC1
NB-4 [2] = assay: Effect on differentiation of human NB4 cells assessed as induction of CD11c expression at 5 uM after 48 hrs by propidium iodide staining-base FACS analysis; type: functional
How it was run: (§1)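 NB4 cells in RPMI 1640/FBS at 37 °C, 5% CO2, treated with compounds from DMSO. 2.5 × 10^5 cells were pelleted and PBS-washed, then stained 30 min at 4 °C in the dark with PE-anti-CD11c, with PE-IgG as isotype background control. Cells were resuspended in PBS with 0.25 μg/mL PI and analysed by flow cytometry, excluding PI-positive cells. Run in triplicate.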

NB-4 [3] = assay: Cell cycle arrest in human NB4 cells assessed as increase in accumulation at pre-G1 phase at 5 uM after 24 hrs by FACS analysis; type: functional, cell-based
How it was run: (§2)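 NB4 acute promyelocytic leukemia cells grown in RPMI 1640 with heat-inactivated FBS, glutamine, antibiotics, 37 °C, 5% CO2. Compounds given from DMSO. They were kept 30 min in the dark, then DNA content was read by flow cytometry with the pre-G1 fraction scored. Run in triplicate.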

NB-4 [4] = assay: Cell cycle arrest in human NB4 cells assessed as mild increase in accumulation at pre-G1 phase at 5 uM after 48 hrs by FACS analysis; type: functional, cell-based; how it was run: as §2
Histone deacetylase 1 [5] = molecular target: T1, Histone deacetylase 1; assay: Inhibition of human recombinant HDAC1 after 15 mins by fluorimetric assay
[6] = molecular target: Histone deacetylase (Homo sapiens) (UniProt Q13547+O15379+Q9UBN7+Q92769+Q9UQL6+Q8WUI4+Q9BY41+Q96DB2+P56524+Q9UKV0+Q969S8); details: NB-4, at 5 µM
NB-4 [7] = assay: Effect on differentiation of human NB4 cells assessed as induction of CD11c expression at 5 uM after 24 hrs by propidium iodide staining-base FACS analysis; type: functional; how it was run: as §1
Tubulin (Homo sapiens) = Tubulin (Homo sapiens) (UniProt P68371+Q9H4B7+P0DPH7+P68366+Q13509+Q71U36+P04350+Q3ZCM7+P07437+P68363+Q9BQE3+Q6PEY2+Q13885+Q9BVA1+Q9BUF5); assay: Inhibition of HDAC in human NB4 cells assessed as increase in acetylate tubulin level at 5 uM after 24 hrs by Western blot analysis; type: cell-based; details: NB-4
How it was run: (§3)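 NB4 cells treated with compounds from DMSO, harvested and PBS-washed. Lysis was 15 min at 4 °C in 50 mM Tris-HCl pH 7.4, 150 mM NaCl, 1% NP40, 10 mM NaF, 1 mM PMSF and protease inhibitors, then spun 30 min at 4 °C. Protein was measured by Bradford and lysates immunoblotted, with ERK1 as loading control.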

Histone deacetylase 4 = Histone deacetylase 4 (Homo sapiens, UniProt P56524); assay: Inhibition of human recombinant HDAC4 after 15 mins by fluorimetric assay
Sequence of Histone deacetylase 4 (P56524 whole entry): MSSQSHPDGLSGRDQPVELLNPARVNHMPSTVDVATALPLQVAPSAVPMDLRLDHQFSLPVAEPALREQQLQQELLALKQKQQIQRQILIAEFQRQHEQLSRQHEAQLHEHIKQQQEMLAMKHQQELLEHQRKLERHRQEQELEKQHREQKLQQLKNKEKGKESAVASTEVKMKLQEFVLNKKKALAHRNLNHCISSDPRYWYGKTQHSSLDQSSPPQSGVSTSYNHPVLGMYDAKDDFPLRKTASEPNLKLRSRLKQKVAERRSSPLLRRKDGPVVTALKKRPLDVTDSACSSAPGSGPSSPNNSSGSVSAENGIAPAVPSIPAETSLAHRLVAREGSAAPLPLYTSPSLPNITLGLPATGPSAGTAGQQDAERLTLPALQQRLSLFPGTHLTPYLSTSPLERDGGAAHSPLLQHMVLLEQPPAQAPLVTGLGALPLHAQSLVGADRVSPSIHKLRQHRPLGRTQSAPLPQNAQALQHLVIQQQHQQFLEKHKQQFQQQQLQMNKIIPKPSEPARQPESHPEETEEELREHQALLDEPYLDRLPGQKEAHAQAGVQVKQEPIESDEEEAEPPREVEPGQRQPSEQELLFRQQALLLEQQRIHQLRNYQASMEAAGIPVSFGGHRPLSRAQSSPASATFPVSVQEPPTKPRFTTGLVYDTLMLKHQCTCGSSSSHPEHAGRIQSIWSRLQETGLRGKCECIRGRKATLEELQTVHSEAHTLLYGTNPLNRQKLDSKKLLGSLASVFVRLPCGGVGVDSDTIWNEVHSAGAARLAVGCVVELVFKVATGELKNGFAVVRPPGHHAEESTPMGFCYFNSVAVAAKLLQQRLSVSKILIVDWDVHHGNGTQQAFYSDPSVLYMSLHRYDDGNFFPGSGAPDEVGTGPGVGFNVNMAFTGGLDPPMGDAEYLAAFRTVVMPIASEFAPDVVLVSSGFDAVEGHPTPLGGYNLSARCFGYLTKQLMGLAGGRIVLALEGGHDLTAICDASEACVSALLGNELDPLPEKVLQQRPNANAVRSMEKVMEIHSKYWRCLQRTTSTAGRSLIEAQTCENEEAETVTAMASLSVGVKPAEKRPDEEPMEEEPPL

NB-4 [8] = assay: Induction of p21WAF1/CIP1 expression in human NB4 cells at 5 uM after 24 hrs by Western blot analysis; type: functional, cell-based; how it was run: as §3
NB-4 [9] = assay: Cell cycle arrest in human NB4 cells assessed as increase in accumulation at pre-G1 phase at 1 uM after 24 hrs by FACS analysis; type: functional, cell-based; how it was run: as §2
Histone deacetylase 1 [10] = molecular target: T1, Histone deacetylase 1; assay: Ratio of compound IC50 to largazole IC50 for human recombinant HDAC1
How it was run: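 Enzyme was preincubated with compound 15 min at 37 °C, then 50 μM specific fluorogenic substrate was added. Reaction ran 1 h at 37 °C with gentle shaking, read by fluorescence; IC50 derived.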

T1 sequence (Q13547 whole entry): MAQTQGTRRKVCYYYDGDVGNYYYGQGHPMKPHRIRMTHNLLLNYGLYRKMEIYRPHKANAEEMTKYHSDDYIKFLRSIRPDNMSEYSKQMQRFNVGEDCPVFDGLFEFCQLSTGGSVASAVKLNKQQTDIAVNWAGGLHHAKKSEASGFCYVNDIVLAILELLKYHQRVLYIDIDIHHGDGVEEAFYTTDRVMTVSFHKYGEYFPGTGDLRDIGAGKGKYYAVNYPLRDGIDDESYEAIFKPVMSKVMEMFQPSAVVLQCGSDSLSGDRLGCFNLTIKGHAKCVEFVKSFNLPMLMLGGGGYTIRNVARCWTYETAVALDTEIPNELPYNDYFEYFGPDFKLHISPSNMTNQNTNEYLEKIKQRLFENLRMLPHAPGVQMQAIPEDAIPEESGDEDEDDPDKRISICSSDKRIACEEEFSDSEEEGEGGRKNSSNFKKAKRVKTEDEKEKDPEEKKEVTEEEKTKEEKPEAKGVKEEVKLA

Ratio IC50 (Histone deacetylase 1 [1])	IC50 (Histone deacetylase 1 [5]) [nM]	inhibition [6]	increase in acetylated tubulin (active/not active) (Tubulin (Homo sapiens))	IC50 (Histone deacetylase 4) [nM]	Ratio IC50 (Histone deacetylase 1 [10])	SMILES	Activity (NB-4 [2]) [%]	Activity (NB-4 [3])	Activity (NB-4 [4])	Activity (NB-4 [7]) [%]	Activity (NB-4 [8])	Activity (NB-4 [9])
2	4.7	Active	inactive	3000		CCCCCCCC(=O)SCC/C=C/[C@@H]1CC(=O)NCc2nc(cs2)-c2nc(cs2)C(=O)N[C@@H](C(C)C)C(=O)O1	5	inactive	Active	5		
			Active			O=C(CCCCCCC(=O)Nc1ccccc1)NO		Active			Active	
	13.7	Active	Active	7500		CCCCCCCC(=O)SCC/C=C/[C@@H]1CC(=O)NCc2nc(cs2)C2=N[C@@H](CS2)C(=O)N[C@@H](C(C)C)C(=O)O1	5	Active		5	Active	Active
	4.5	Active	Active	3000		CCCCCCCC(=O)SCC/C=C/[C@@H]1CC(=O)NCc2nc(cs2)C2=N[C@@](Cc3ccccc3)(CS2)C(=O)N[C@@H](C(C)C)C(=O)O1	5	Active		5	Active	Active
	161	Active	Active	4900	10	CCCCCCCC(=O)SCC/C=C/[C@@H]1CC(=O)NCc2nc(cs2)C2=N[C@@](CC)(CS2)C(=O)N[C@@H](C(C)C)C(=O)O1	5	Active		5	Active	Active
						Nc1ccccc1NC(=O)c1ccc(CNC(=O)OCc2cccnc2)cc1		Active			Active	
						CC1=C(/C=C/C(C)=C/C=C/C(C)=C/C(=O)O)C(C)(C)CCC1						Active

SMILES	Ratio IC50 (Histone deacetylase 1 [1])	IC50 (Histone deacetylase 1 [5]) [nM]	inhibition [6]	increase in acetylated tubulin (active/not active) (Tubulin (Homo sapiens))	IC50 (Histone deacetylase 4) [nM]	Ratio IC50 (Histone deacetylase 1 [10])	Activity (NB-4 [2]) [%]	Activity (NB-4 [3])	Activity (NB-4 [4])	Activity (NB-4 [7]) [%]	Activity (NB-4 [8])	Activity (NB-4 [9])
CCCCCCCC(=O)SCC/C=C/[C@@H]1CC(=O)NCc2nc(cs2)C2=N[C@@](C)(CS2)C(=O)N[C@@H](C(C)C)C(=O)O1 [LARGAZOLE]		11.4	Active	Active	3000		5	Active		5	Active	Active
